Experimental data from ChEMBL document CHEMBL3272082, “Racemic diastereoisomers of 1-amino-2-hydroxycyclopentanecarboxylic acid” (J Med Chem, 1976).
Activity calls are given as the source filed them. The rule behind the calls is not given here.

Experiments:
[1] = Retardation factor of the compound in cyclohexylamine-water-methyl ethyl ketone-1-butanol at 1:2.5:5:5 ratio by paper chromatography; assay type: physicochemical; settings: buffer
Summary of the method: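 Paper chromatography in cyclohexylamine–water–methyl ethyl ketone–1-butanol (1:2.5:5:5). Rf values compared with allothreonine and threonine run in the same system.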

Jensen sarcoma [2] = assay: Inhibition of growth of rat Jensen sarcoma cells assessed as new cells at 50 ug/ml after 72 hrs in presence of 50 ug/ml threonine and 26 ug/ml serine (reference value: 100%); assay type: functional; set-up: scale not given: the % may be the effect or the level left
Summary of the method: (§1)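 Jensen sarcoma cells seeded at 400000 cells/flask in replicate flasks in McCoy's 7a medium with 10% fetal calf serum, gassed with 8% CO2–92% air, 37°, 24 hr, then counted for zero time. Medium replaced with fresh medium containing analog at 50 μg/ml, with threonine added as listed and serine in medium at 26 μg/ml. Medium renewed at 48 hr. New cells counted at 72 hr, expressed as % of control in normal medium.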

Enterococcus faecalis = assay: Antimicrobial activity against Streptococcus faecalis 8043 assessed as growth inhibition up to 300 ug/ml; assay type: functional, organism-based
Summary of the method: (§2)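 Microbial growth toxicity tested by typical microbial procedures; each isomer at concentrations up to 300 μg/ml.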

Escherichia coli [3] = assay: Antimicrobial activity against Escherichia coli 9723 assessed as growth inhibition up to 300 ug/ml; assay type: functional, organism-based; summary of the method: as §2
Jensen sarcoma [4] = assay: Inhibition of growth of rat Jensen sarcoma cells assessed as new cells at 50 ug/ml after 72 hrs in presence of 18 ug/ml threonine and 26 ug/ml serine (reference value: 100%); assay type: functional; set-up: scale not given: the % may be the effect or the level left; summary of the method: as §1
[5] = system: Lactiplantibacillus plantarum; assay: Antimicrobial activity against Lactobacillus arabinosus 8014 assessed as growth inhibition up to 300 ug/ml; assay type: functional, organism-based; summary of the method: as §2
Escherichia coli [6] = assay: Antimicrobial activity against Escherichia coli W assessed as growth inhibition up to 300 ug/ml; assay type: functional; summary of the method: as §2
[7] = system: Leuconostoc mesenteroides; assay: Antimicrobial activity against Leuconostoc mesenteroides 10830 assessed as growth inhibition up to 300 ug/ml; assay type: functional; summary of the method: as §2
Jensen sarcoma [8] = assay: Inhibition of growth of rat Jensen sarcoma cells assessed as new cells at 50 ug/ml after 72 hrs in presence of 26 ug/ml serine (reference value: 100%); assay type: functional; set-up: scale not given: the % may be the effect or the level left; summary of the method: as §1
Jensen sarcoma [9] = assay: Inhibition of growth of rat Jensen sarcoma cells assessed as new cells at 50 ug/ml after 72 hrs in presence of 25 ug/ml threonine and 26 ug/ml serine (reference value: 100%); assay type: functional; set-up: scale not given: the % may be the effect or the level left; summary of the method: as §1

C[C@@H](O)[C@H](N)C(=O)O [THREONINE]
Rf [1]: 0.54

N[C@@]1(C(=O)O)CCC[C@H]1O (relative stereo)
Activity (Jensen sarcoma [2]): 68% | Rf [1]: 0.45 | growth inhibition (GI) (Enterococcus faecalis): inactive | growth inhibition (GI) (Escherichia coli [3]): inactive | Activity (Jensen sarcoma [4]): 68% | growth inhibition (GI) [5]: inactive | growth inhibition (GI) (Escherichia coli [6]): inactive | growth inhibition (GI) [7]: inactive | Activity (Jensen sarcoma [8]): 12%

N[C@@]1(C(=O)O)CCC[C@@H]1O (relative stereo)
Activity (Jensen sarcoma [2]): 68% | Rf [1]: 0.38 | growth inhibition (GI) (Enterococcus faecalis): inactive | growth inhibition (GI) (Escherichia coli [3]): inactive | Activity (Jensen sarcoma [4]): 69% | growth inhibition (GI) [5]: inactive | growth inhibition (GI) (Escherichia coli [6]): inactive | growth inhibition (GI) [7]: inactive | Activity (Jensen sarcoma [8]): 12%

NC1(C(=O)O)CCCC1 [CYCLOLEUCINE]
Activity (Jensen sarcoma [9]): 5% | Activity (Jensen sarcoma [8]): 0%

C[C@H](O)[C@H](N)C(=O)O
Rf [1]: 0.41
